Assay results from ChEMBL document CHEMBL4414601 (J Med Chem, 2019).
Converted amounts (≈) assume the structure as drawn. The source made the active and inactive calls. No cut-off for these calls is given here.

Experiments:
[1] = Aqueous solubility of compound; settings: buffer
L929 = assay: Cytotoxicity against mouse L929 cells assessed as reduction in viability by dual luciferase reporter gene assay; format: ADME, cell-based
[2] = Permeability of compound by PAMPA
[3] = Lipophilicity, LogD of compound by reverse phase HPLC analysis
Plasmodium falciparum [4] = assay: Antiplasmodial activity against Plasmodium falciparum 3D7A erythrocytic stage assessed as reduction in [3H]hypoxanthine incorporation preincubated for 24 hrs followed by [3H]hypoxanthine addition and measured after 24 hrs by microbeta scintillation counting method; format: functional, organism-based
Summary of the method: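 Nine threefold serial dilutions from 5 μM top concentration. Incubated 24 h at 37 °C under 5% CO2/5% O2/90% N2, then 0.2 μCi [3H]-hypoxanthine per well for another 24 h. Cells harvested on glass fibre filters and counted. Data normalized to compound-free parasitized RBCs; IC50 fitted.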

[5] = target: cGMP-dependent protein kinase (Plasmodium falciparum, UniProt W7JX98); assay: Inhibition of Plasmodium falciparum full length N-terminal His-tagged PKG expressed in Escherichia coli RosettaTM 2(DE3) pLysS cells using FAM-GRTGRRNSI-NH2 as substrate preincubated for 30 mins followed by ATP addition and measured after 30 mins by microfluidic mobility shift assay
[6] = Clearance in human liver microsomes at 0.5 uM measured up to 45 mins in presence of NADPH by HPLC-MS/MS analysis; format: ADME, Microsome
[7] = target: Voltage-gated inwardly rectifying potassium channel KCNH2 (Homo sapiens, UniProt Q12809); assay: Inhibition of human ERG expressed in CHO cells by Q-patch clamp assay
[8] = Clearance in mouse liver microsomes at 0.5 uM measured up to 45 mins in presence of NADPH by HPLC-MS/MS analysis; format: ADME, Microsome
Plasmodium falciparum [9] = assay: Antiplasmodial activity against […] of Plasmodium falciparum NF54 assessed as reduction in female gametocytes activation preincubated for 48 hrs followed by gametocytes activation and measured after 24 hrs by fluorescence based automated inverted microscopic analysis; format: functional, organism-based
Summary of the method: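 NF54 gametocytes were activated by lowered temperature plus ookinete medium with xanthurenic acid and anti-Pfs25-Cy3 antibody (1/2000 final dilution). Cultures were then kept at 26 °C for 24 h in the dark. Activated females were counted by Cy3 anti-Pfs25 fluorescence, with events gated on size, roundness and fluorescence intensity.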

Plasmodium falciparum [10] = assay: Antiplasmodial activity against […] of Plasmodium falciparum NF54 assessed as reduction in male gametocytes activation preincubated for 48 hrs followed by gametocytes activation and measured after 24 hrs by fluorescence based automated inverted microscopic analysis; format: functional, organism-based
Summary of the method: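 Gametocyte activation was triggered by reduced temperature and ookinete medium containing xanthurenic acid. Male exflagellation centres were detected from a 10-frame video, scoring pixel changes caused by flagellar movement shifting surrounding cells.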

[11] = Clearance in rat liver microsomes at 0.5 uM measured up to 45 mins in presence of NADPH by HPLC-MS/MS analysis; format: ADME, Microsome
Plasmodium falciparum [12] = assay: Antiplasmodial activity against Plasmodium falciparum 3D7A erythrocytic stage assessed as reduction in [3H]hypoxanthine incorporation preincubated for 24 to 120 hrs followed by subculture in absence of compound and measured after 21 to 28 days by microbeta scintillation counting method; format: functional, organism-based
Summary of the method: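 P. falciparum 3D7A cultures were drug-exposed for 120 h, with samples taken every 24 h (24, 48, 72, 96 and 120 h). Viable parasites were quantified by limiting dilution, counting wells with growth after 21 and 28 days by [3H]-hypoxanthine incorporation.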

Plasmodium falciparum [13] = assay: Antiplasmodial activity against Plasmodium falciparum 3D7A asexual erythrocytic stage assessed as reduction in [3H]hypoxanthine incorporation preincubated for 48 hrs followed by [3H]hypoxanthine addition and measured after 24 hrs by microbeta scintillation counting method; format: functional, organism-based
Plasmodium falciparum [14] = assay: Antiplasmodial activity against Plasmodium falciparum 3D7A harboring with PKG T618Q mutant asexual erythrocytic stage assessed as reduction in [3H]hypoxanthine incorporation preincubated for 72 hrs followed by [3H]hypoxanthine addition and measured after 24 hrs by microbeta scintillation counting method; format: functional, organism-based
Plasmodium falciparum [15] = assay: Antiplasmodial activity against Plasmodium falciparum 3D7A harboring with PKG T618Q mutant asexual erythrocytic stage assessed as reduction in [3H]hypoxanthine incorporation preincubated for 48 hrs followed by [3H]hypoxanthine addition and measured after 24 hrs by microbeta scintillation counting method; format: functional, organism-based
Plasmodium falciparum [16] = assay: Antiplasmodial activity against Plasmodium falciparum 3D7A asexual erythrocytic stage assessed as reduction in [3H]hypoxanthine incorporation preincubated for 72 hrs followed by [3H]hypoxanthine addition and measured after 24 hrs by microbeta scintillation counting method; format: functional, organism-based

Chain of Voltage-gated inwardly rectifying potassium channel KCNH2 (Q12809 whole entry): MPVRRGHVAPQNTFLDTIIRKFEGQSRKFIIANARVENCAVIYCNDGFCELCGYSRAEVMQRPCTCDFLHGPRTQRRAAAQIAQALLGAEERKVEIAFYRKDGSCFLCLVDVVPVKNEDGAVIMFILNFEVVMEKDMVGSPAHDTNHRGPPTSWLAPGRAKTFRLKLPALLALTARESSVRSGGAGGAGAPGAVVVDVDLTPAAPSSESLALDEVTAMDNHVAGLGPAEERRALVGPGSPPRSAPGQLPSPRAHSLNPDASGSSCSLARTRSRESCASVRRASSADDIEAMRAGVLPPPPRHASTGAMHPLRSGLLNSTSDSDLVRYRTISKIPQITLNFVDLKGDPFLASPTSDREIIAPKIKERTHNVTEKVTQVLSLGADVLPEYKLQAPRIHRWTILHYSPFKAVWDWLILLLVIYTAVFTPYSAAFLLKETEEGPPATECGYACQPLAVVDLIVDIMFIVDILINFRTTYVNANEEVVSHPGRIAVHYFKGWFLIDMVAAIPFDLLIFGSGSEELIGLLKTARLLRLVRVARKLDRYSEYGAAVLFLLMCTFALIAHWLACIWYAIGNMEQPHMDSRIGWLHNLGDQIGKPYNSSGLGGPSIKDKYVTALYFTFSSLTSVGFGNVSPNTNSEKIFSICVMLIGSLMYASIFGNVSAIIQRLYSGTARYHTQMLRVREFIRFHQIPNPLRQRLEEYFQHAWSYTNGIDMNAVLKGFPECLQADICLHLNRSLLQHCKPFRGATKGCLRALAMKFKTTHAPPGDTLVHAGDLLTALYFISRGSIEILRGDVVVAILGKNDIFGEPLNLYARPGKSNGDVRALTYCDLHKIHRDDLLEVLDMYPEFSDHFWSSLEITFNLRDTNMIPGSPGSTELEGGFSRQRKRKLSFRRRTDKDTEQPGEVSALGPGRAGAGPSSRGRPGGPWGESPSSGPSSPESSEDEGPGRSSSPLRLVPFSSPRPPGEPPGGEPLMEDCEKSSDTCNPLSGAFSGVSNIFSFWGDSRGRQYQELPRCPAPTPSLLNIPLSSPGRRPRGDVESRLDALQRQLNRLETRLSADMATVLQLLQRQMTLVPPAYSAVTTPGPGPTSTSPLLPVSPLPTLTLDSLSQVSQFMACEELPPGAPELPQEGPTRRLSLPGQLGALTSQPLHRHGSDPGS
Chain of cGMP-dependent protein kinase (W7JX98 whole entry): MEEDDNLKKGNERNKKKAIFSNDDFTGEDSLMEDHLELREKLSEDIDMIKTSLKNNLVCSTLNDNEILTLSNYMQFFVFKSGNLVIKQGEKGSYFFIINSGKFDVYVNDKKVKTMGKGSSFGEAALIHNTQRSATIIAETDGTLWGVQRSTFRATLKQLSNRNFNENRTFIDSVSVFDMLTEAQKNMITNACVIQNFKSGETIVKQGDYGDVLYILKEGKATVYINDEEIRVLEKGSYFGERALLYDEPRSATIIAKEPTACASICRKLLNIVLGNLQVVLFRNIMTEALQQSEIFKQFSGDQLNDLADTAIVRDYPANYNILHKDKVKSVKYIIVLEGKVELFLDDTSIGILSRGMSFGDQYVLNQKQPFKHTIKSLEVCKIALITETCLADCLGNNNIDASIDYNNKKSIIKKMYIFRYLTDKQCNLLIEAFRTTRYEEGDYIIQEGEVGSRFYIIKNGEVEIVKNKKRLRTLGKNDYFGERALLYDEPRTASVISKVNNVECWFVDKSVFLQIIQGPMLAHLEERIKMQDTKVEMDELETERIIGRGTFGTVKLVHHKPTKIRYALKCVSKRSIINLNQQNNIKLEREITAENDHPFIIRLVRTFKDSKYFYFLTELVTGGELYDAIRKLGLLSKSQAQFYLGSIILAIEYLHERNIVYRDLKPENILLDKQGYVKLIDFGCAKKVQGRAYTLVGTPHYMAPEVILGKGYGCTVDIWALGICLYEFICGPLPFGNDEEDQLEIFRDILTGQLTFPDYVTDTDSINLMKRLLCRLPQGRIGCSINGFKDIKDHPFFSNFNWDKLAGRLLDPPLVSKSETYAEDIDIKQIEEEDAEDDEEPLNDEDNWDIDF

Row | SMILES | solubility [1] | EC50 (L929) | Papp [2] | chromatographic logD [3] | EC50 (Plasmodium falciparum [4]) | IC50 [5] | CLH [6] | IC50 [7] | CLH [8] | EC50 (Plasmodium falciparum [9]) | EC50 (Plasmodium falciparum [10]) | CLH [11] | Activity (Plasmodium falciparum [12]) | EC50 (Plasmodium falciparum [13]) | EC50 (Plasmodium falciparum [14]) | EC50 (Plasmodium falciparum [15]) | EC50 (Plasmodium falciparum [16])
1 | Cc1cc(Nc2nccc(-c3sc(C4CCNCC4)nc3-c3ccc(F)cc3)n2)on1 | 66 µM (≈ 28.8 µg/mL) | 2300 nM | 12 ×10⁻⁶ cm/s | 2.61 | 2650 nM | 3 nM |  |  |  |  |  |  |  |  |  |  | 
2 | Fc1ccc(-c2nc(C3CCNCC3)sc2-c2ccnc(Nc3nncs3)n2)cc1 | 66 µM (≈ 29 µg/mL) | 2800 nM | < 1 ×10⁻⁶ cm/s | 1.82 | 1020 nM |  | 0.55 mL/min/g | 2500 nM | 0.67 mL/min/g | 380 nM | 140 nM | 0.46 mL/min/g |  |  |  |  | 
3 | C[C@H]1[C@H](OC(=O)CCC(=O)O)O[C@@H]2O[C@@]3(C)CC[C@H]4[C@H](C)CC[C@@H]1[C@@]24OO3 [ARTESUNATE] |  |  |  |  | 30 nM |  |  |  |  | > 10000 nM | > 10000 nM |  |  |  |  |  | 
4 | CCc1nc(N)nc(N)c1-c1ccc(Cl)cc1 [PYRIMETHAMINE] |  |  |  |  | 100 nM |  |  |  |  | > 10000 nM | > 10000 nM |  |  |  |  |  | 
5 | Fc1ccc(-c2nc(N3CCOCC3)sc2-c2ccnc(Nc3ccc(N4CCNCC4)cc3)n2)cc1 | 38 µM (≈ 19.7 µg/mL) | 3300 nM | 28 ×10⁻⁶ cm/s | 3.99 | 1620 nM |  | 0.4 mL/min/g |  | 0.48 mL/min/g | 1070 nM | 1120 nM | 0.59 mL/min/g |  |  |  |  | 
6 | CN1CCC(C(=O)Nc2nc(-c3ccc(F)cc3)c(-c3ccnc(Nc4ccc(N5CCNCC5)cc4)n3)s2)CC1 | 11 µM (≈ 6.3 µg/mL) | 7800 nM | 1 ×10⁻⁶ cm/s | 2.2 | 1460 nM |  | 0.4 mL/min/g |  | 0.48 mL/min/g | 1310 nM | 630 nM | 0.46 mL/min/g |  |  |  |  | 
7 | CN1CCN(c2ccc(Nc3nccc(-c4sc(C5CCNCC5)nc4-c4ccc(F)cc4)n3)cc2)CC1 | 41 µM (≈ 21.7 µg/mL) | 3800 nM | 11 ×10⁻⁶ cm/s | 2.79 | 700 nM | 0.6 nM | 0.53 mL/min/g | 13200 nM | 0.96 mL/min/g | 300 nM | 260 nM | 1.27 mL/min/g |  |  |  |  | 
8 | Nc1nc(-c2ccc(F)cc2)c(-c2ccnc(Nc3ccc(N4CCNCC4)cc3)n2)s1 | 24.5 µM (≈ 11 µg/mL) | 1800 nM |  | 2.42 | 1750 nM |  | 0.52 mL/min/g | 35500 nM | 1.47 mL/min/g | 190 nM | 150 nM | 1.98 mL/min/g |  |  |  |  | 
9 | Cc1cc(Nc2nccc(-c3sc(C4CCNCC4)nc3C3CC3)n2)ccn1 | 342 µM (≈ 134 µg/mL) | 8900 nM | 18 ×10⁻⁶ cm/s | 1.99 | 270 nM |  | 0.4 mL/min/g |  | 0.87 mL/min/g |  |  | 1.18 mL/min/g | Active |  |  |  | 
10 | CN1CCC(c2nc(-c3ccc(F)c(NS(C)(=O)=O)c3)c(-c3ccnc(NCC4CC4)n3)s2)CC1 | 311 µM (≈ 161 µg/mL) | 17000 nM | 34 ×10⁻⁶ cm/s | 3.2 | 1020 nM |  | 0.49 mL/min/g | 1340 nM | 1.32 mL/min/g |  |  | 6.22 mL/min/g | inactive | 1020 nM | 3900 nM | > 5000 nM | 
11 | Fc1ccc(-c2nc(C3CCNCC3)sc2-c2ccnc(Nc3cnccn3)n2)cc1 | 68 µM (≈ 29.5 µg/mL) | 3200 nM | 16 ×10⁻⁶ cm/s | 2.32 | 600 nM | 5 nM | 0.4 mL/min/g |  | 0.72 mL/min/g |  |  | 0.49 mL/min/g |  | 1360 nM | 880 nM | 820 nM | 690 nM
12 | OC(CNc1nccc(-c2sc(C3CCNCC3)nc2-c2ccc(F)cc2)n1)c1ccncc1 (stereo unspecified) | 225 µM (≈ 107 µg/mL) | 15100 nM | 1 ×10⁻⁶ cm/s | 1.79 |  |  | 5.8 mL/min/g | 28200 nM | 2.08 mL/min/g | 10600 nM | 3670 nM | 0.77 mL/min/g |  |  |  |  | 
13 | Fc1ccc(-c2nc(C3CCNCC3)sc2-c2ccnc(Nc3cccnn3)n2)cc1 | 123 µM (≈ 53.3 µg/mL) | 3200 nM | 19 ×10⁻⁶ cm/s | 2.14 | 980 nM |  | 0.47 mL/min/g |  | 4.42 mL/min/g |  |  | 0.95 mL/min/g |  |  |  |  | 
14 | Fc1ccc(-c2nc(N3CCCC3)sc2-c2ccnc(Nc3ccc(N4CCNCC4)cc3)n2)cc1 | 54 µM (≈ 27.1 µg/mL) | 3800 nM | 27 ×10⁻⁶ cm/s | 4.43 | 770 nM | 2 nM | 0.59 mL/min/g |  | 1.56 mL/min/g |  |  | 0.81 mL/min/g |  |  |  |  | 
15 | Cc1cc(Nc2nccc(-c3sc(C4CCNCC4)nc3CN3CCCCC3)n2)ccn1 |  | 20000 nM | 1 ×10⁻⁶ cm/s |  | 190 nM |  |  |  |  |  |  |  | Active |  |  |  | 
